Jurkat NFkB inh: inhibitors of induced NF-kB luciferase reporter, primary screen, TCR NF-kB activation inhibitor project, cell-based, luminescence, uHTS | actives 0.53% (n = 330,000) | inhibition, % at 4 µM | Jurkat, PMA/ionomycin-induced NF-kB luciferase reporter; in the data active means inhibition above about 50%
697 NFkB inh: inhibitors of PMA/ionomycin-induced NF-kB reporter, 697 cells, primary screen, B-cell NF-kB inhibitor project, cell-based, luminescence, uHTS. 697 B-cell NF-kB luciferase reporter, 16 h. inhibition, % at 4 µM. actives 0.33% (n = 330,000). AID 435022, 2010; in the data active means inhibition above about 35%
miR122 inh: miR-122 Renilla sensor signal increase in Huh7, primary screen, miR-122 inhibitor project, cell-based, single point, plate reader | activation (reporter increase), % at 12.5 µM | Huh7 miR-122 Renilla luciferase sensor, 48 h; neutral wells = 0, positive control = 100 | actives 0.3% (n = 340,000);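 active means mean replicate activation score at least 90 and every replicate individually at or above 90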;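 further: higher luciferase means less miR-122 activity so hits act as miR-122 inhibitors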
NR2E3 ag-1: inhibitors of NR2E3-RetCOR corepressor binding, primary screen, NR2E3 agonist project, biochemical, TR-FRET, GST-NR2E3, biotin-RetCOR; 1536-well; actives 0.12% (n = 320,000); inhibition of corepressor binding, % at 4.78 µM; Photoreceptor-specific nuclear receptor (Homo sapiens), Q9Y5X4;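 active means percent inhibition above the cutoff of mean plus 3 SD of all tested compounds, set per screening campaign, cut at about 20% in these data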;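 further: 0% = DMSO wells and 100% = biotin wells as full block of FRET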
Target sequence (Q9Y5X4 whole entry, looked up): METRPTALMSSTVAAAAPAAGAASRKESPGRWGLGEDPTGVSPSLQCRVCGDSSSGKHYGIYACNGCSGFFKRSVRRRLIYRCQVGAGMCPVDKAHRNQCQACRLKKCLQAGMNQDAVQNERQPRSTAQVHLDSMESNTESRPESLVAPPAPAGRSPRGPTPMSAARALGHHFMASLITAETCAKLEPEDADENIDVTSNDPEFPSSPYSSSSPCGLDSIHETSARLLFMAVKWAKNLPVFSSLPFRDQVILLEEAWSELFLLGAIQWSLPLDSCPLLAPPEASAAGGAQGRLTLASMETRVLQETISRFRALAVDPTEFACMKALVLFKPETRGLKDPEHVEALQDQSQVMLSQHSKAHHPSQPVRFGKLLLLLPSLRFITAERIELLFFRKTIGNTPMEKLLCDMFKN
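System: GST-tagged NR2E3 plus biotinylated RetCOR corepressor; Buffer or medium: pH 7.5 Tris-based buffer; Probe or stimulus: RetCOR corepressor, biotinylated, 7 nM; Doses: compound at 4.8 µM, single dose; Schedule: 5 h incubation at 4 °C; Technique: time-resolved FRET; Evaluation: percent inhibition of TR-FRET ratio; Replication: one well per compound, singlicate testing.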
NR2E3 ag-2: NR2E3 agonists in two-hybrid cells, primary screen, cell-based, luminescence, CHO-S, Gal4-NCOR/VP16-NR2E3 | Photoreceptor-specific nuclear receptor (Homo sapiens), Q9Y5X4 | inhibition of corepressor binding, % at 3.98 µM | actives 0.35% (n = 360,000) | luciferase | AID 602229, 2012;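 active means inhibition above the mean of all tested compounds plus 3 SD, cut at about 70% in these data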;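 further: 0% = DMSO with NR2E3 transfected cells and 100% = cells lacking NR2E3 construct; higher means lower luciferase signal from less NR2E3 corepressor binding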
FGF22 binding: binders of human FGF22 protein, primary screen, FGF22 synaptogenesis inhibitor project, biophysical, thermal shift, single point. recombinant FGF22 thermal shift, SYPRO orange fluorescence; percent of sucrose octasulfate shift, DMSO zero. activity (Tm shift, normalised), % at 9.99 µM. actives 1.5% (n = 340,000);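 active means mean Tm shift, scaled 0 neutral to 100 positive control, at about 1.3% or above, every replicate too, limit read from the data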
Target sequence (Q9HCT0 whole entry, looked up): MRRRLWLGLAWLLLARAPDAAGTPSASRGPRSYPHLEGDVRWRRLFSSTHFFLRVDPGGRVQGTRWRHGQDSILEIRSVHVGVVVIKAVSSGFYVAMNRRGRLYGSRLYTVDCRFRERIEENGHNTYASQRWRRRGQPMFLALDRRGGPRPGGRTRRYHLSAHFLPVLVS
An asterisk follows results filed as active; . = no result given; ! = repeats disagree; [ ] = dose if it differs, or a comment. Shown are actives, neighbours in structure and some others; about 2.2% of the full set was active somewhere.

SMILES	Jurkat NFkB inh	697 NFkB inh	miR122 inh	NR2E3 ag-1	NR2E3 ag-2	FGF22 binding
Cc1cc(C)cc(NS(=O)(=O)c2ccc(NC(=S)NC(=O)c3ccc(Br)o3)cc2)c1	3	-50	98*	3	17	.
CC(C)[C@@H](C)NC(=O)N(C)C[C@@H]1OCc2ccccc2-c2c(n(C)c3ccccc23)C(=O)N([C@@H](C)CO)C[C@@H]1C	.	.	.	.	.	0
COc1ccc(/C=C2\SC(=S)N(CCCC(=O)Nc3ccccc3C(=O)O)C2=O)cc1OC	23	8	-10	2	-4	0
C[C@H](NC(=O)C[C@@H]1C=C[C@H](NC(=O)Nc2ccc3c(c2)OCO3)[C@H](CO)O1)c1ccccc1	.	.	-3[16.7 µM]	.	.	.
C[C@@H]1CN([C@@H](C)CO)S(=O)(=O)c2ccc(-c3ccc(F)cc3)cc2O[C@H]1CN(C)Cc1cccc(F)c1	.	.	-5[16.7 µM]	.	.	.
Cc1ccc(C)n1-c1cccc(C(=O)O)c1	-4	-1	.	33*	.	.
O=C(Nc1ccc2c(c1)OCO2)C(=O)c1c[nH]c2ccccc12	-119	-174	2	-2	-74	0
Cc1ccc(C(C)C)c(OCC(=O)N/N=C/C2CCCCC2)c1	-19	14	.	-1	12	43*
O=C(Nc1cccc(Cl)c1N1CCCCC1)c1ccc2c(c1)OCCO2	8	19	-4	5	-7	.
O=C(NCC(F)(F)F)[C@@H]1[C@@H](CO)[C@@H]2Cn3c(cccc3=O)[C@H]1N2CC1CCCCC1	.	.	-1[16.7 µM]	.	.	0
O=[N+]([O-])c1ccc(N2CCCCC2)cn1	-4	-13	-9	3	-7	0
CC(C)c1cc(CNC(=O)CCc2nnc(CCCc3ccccc3)o2)on1	-48	-32	.	4	-21	43*
CC(=O)N1CCN(CC(=O)Nc2ccc3c(c2)CCC3)CC1	12	8	.	0	-27	44*
CN1CCN(C(=O)C[C@@H]2CC[C@@H]3[C@H](COC[C@H](O)CN3C(=O)Nc3ccc(Cl)cc3)O2)CC1	.	.	-2[16.7 µM]	.	.	0
COc1ccc(N(Cc2ccccc2)S(=O)(=O)c2cccc(C(=O)NC3=NCCS3)c2)cc1	12	5	119*	-2	6	.
Cc1noc(C)c1NC(=O)N(C)C[C@@H]1OCCCC[C@H](C)Oc2ccc(NC(=O)c3ccncc3)cc2C(=O)N([C@H](C)CO)C[C@@H]1C	.	.	10[16.7 µM]	.	.	0
Cc1noc(C)c1S(=O)(=O)Nc1cccc2c1O[C@@H](CN(C)CC1CC1)[C@@H](C)CN([C@H](C)CO)C2=O	.	.	-6[16.7 µM]	.	.	0
C[C@@H]1CN([C@@H](C)CO)C(=O)Cc2cc(NS(=O)(=O)c3ccc(F)cc3)ccc2O[C@H]1CN(C)CC1CCCCC1	.	.	2[16.7 µM]	.	.	0
Cc1ccc(S(=O)(=O)N(C)C[C@H]2Oc3ccc(NC(=O)c4ccncc4)cc3CC(=O)N([C@@H](C)CO)C[C@@H]2C)cc1	.	.	0[16.7 µM]	.	.	0
CC(=O)Nc1c(O)nc(SC/C=C/CSc2nc(O)c(NC(C)=O)c(=O)[nH]2)[nH]c1=O	-16	-2	.	5	-10	43*
O=C(NCc1cccnc1)Nc1ccc2c(c1)OCO2	-16	-6	.	2	-20	43*
CSc1ccc(/C=N/NC(=O)CNc2cccc3ccccc23)cc1	0	23	.	6	-27	0
O=C1CCCC2=C1C(c1ccc3c(c1)OCO3)c1c([nH]n(-c3ccccc3)c1=O)N2 (configuration not stated)	-1	22	191*	-3	2	.
Clc1ccc(CSc2ccc(-c3ccccn3)nn2)cc1	-44	-38	0	1	-29	1
Cc1ccccc1NC(=O)c1ccc(OCC(=O)Nc2ccccc2F)cc1	-1	5	.	1	1	43*
SMILES	Jurkat NFkB inh	697 NFkB inh	miR122 inh	NR2E3 ag-1	NR2E3 ag-2	FGF22 binding
CCN(CC)c1ccc(/C=N/n2nnnc2N)c(O)c1	24	2	-6	2	-17	.
Cc1ccc(OCC(=O)NC2=NCCS2)cc1	-46	-2	-7	4	-55	.
CC(=O)Nc1ccc(-c2csc(Nc3ccc(Cl)cn3)n2)cc1	18	-26	.	-1	-92	0
C[C@H]1CCCCO[C@@H](CN(C)C(=O)Nc2ccc3c(c2)OCO3)[C@@H](C)CN([C@@H](C)CO)C(=O)c2cc(NS(C)(=O)=O)ccc2O1	.	.	3[16.7 µM]	.	.	0
Cc1ccc(S(=O)(=O)N2CC[C@@H]3[C@H]2c2cc(C4=CCCCC4)ccc2N(C)[C@H]3CO)cc1	.	.	-2[16.7 µM]	.	.	0
c1cc(CNCC2CCCO2)ccn1 (configuration not stated)	-14	2	.	2	17	43*
O=C(C1CCC1)N1CCCCN2[C@H](C1)[C@H](c1ccc(-c3ccncc3)cc1)[C@@H]2CO	.	.	0[16.7 µM]	.	.	0
O=C1CCC/C(=N\NC(=O)c2ccc(COc3ccccc3-c3ccccc3)cc2)C1	1	-13	-5	4	-40	0
O=c1[nH]nc(SCc2nc3ccccc3s2)n1C1CC1	-30	-21	22	1	-17	43*
CCCCc1cn(C[C@H](Cc2ccccc2)NC(=O)N[C@H](CO)CCc2oc(C(C)=O)c(C(=O)OC)c2C(=O)OC)nn1	.	.	.	.	.	1
C[C@@H]1CCCCO[C@@H](CN(C)CC2CCCCC2)[C@H](C)CN([C@H](C)CO)C(=O)c2cc(NC(=O)Nc3cccc4ccccc34)ccc2O1	.	.	-30[16.7 µM]	.	.	1.3*
Cc1ccc(S(=O)(=O)NCCC(=O)Oc2ccc3ccc(=O)oc3c2)cc1	1	19	237*	3	-3	0
CO[C@H]1CN(C)C(=O)c2cc(NC(=O)C3CCCC3)ccc2OC[C@@H](C)N(CCC(F)(F)F)C[C@H]1C	.	.	-5[16.7 µM]	.	.	0
Nc1nc(SCCO)[nH]c(=O)c1NC(=O)c1ccccc1F	6	-3	7	-1	-22	44*
Cc1ccc([N+](=O)[O-])cc1S(=O)(=O)n1ccnc1C	4	-4	.	-1	1	43*
O=C(C[C@H]1C[C@H]2c3cc(NC(=O)Nc4ccccc4)ccc3O[C@H]2[C@H](CO)O1)NCc1ccccn1	.	.	3[16.7 µM]	.	.	.

Screening results from PubChem BioAssay.
